# hERG rescue: compounds protecting human hERG from proarrhythmic drug block; CHO-hERG, FluxOR thallium flux, dofetilide IC70 present; Q12809; 310,000 tested, 0.51% active; activation (rescue from dofetilide block), less the hit threshold, % at 10 µM;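 active = activation above the mean of controls blocked by dofetilide plus 5 SD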;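 note: thallium influx through hERG after potassium depolarization seen as dye fluorescence rise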
# KCC2 mod: KCC2 (human) Cl- transport modulation; Q9H2X9; KCC2 cells, thallium flux FluoZin-2 fluorescence; B-score of Tl+ flux slope (higher = more flux/activation; lower = inhibition) at 10 µM; 190,000 tested, 2.2% active;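 active = thallium flux slope and its plate-corrected score both differing from the plate sample mean at a set confidence after two filtering rounds, in either direction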;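 note: slope of fluorescence scaled to starting intensity during 10 to 20 s after thallium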
# Target sequence (Q9H2X9 whole entry, looked up): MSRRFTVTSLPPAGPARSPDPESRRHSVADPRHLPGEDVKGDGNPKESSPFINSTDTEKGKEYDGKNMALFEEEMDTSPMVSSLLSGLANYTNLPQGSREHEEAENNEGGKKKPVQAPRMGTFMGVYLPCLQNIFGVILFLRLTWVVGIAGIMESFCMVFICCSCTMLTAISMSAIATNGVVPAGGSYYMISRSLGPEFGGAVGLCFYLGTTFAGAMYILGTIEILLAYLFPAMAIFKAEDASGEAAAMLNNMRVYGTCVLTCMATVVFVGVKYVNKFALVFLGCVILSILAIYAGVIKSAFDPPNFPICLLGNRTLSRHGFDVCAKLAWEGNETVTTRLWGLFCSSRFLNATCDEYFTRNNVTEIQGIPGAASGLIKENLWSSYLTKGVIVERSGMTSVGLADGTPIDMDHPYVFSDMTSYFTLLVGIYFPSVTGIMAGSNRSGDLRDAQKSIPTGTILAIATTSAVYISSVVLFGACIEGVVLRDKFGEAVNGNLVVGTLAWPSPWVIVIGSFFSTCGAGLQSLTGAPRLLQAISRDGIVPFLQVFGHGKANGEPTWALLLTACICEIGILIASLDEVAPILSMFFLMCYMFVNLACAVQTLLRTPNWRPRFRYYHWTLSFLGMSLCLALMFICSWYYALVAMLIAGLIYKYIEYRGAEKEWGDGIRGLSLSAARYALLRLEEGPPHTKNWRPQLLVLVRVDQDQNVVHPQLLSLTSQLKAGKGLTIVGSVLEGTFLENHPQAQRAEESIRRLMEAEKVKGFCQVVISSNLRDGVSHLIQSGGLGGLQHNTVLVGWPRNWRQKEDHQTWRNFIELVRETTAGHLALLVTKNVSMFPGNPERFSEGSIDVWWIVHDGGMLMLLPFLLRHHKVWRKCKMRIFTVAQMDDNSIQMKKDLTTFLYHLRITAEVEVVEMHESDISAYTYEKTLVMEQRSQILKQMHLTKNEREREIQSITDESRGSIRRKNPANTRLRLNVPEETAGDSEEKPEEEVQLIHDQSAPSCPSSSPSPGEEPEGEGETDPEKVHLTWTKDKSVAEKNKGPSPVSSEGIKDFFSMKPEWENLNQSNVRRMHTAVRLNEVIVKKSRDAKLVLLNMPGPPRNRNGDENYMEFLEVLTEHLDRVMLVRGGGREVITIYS
# KCNQ1 act: human KCNQ1 channel potentiation or activation | CHO-K1 KCNQ1, thallium flux FluxOR fluorescence; hits give high values | AID 2648 | 310,000 tested, 0.35% active | P51787 | B-score at 10 µM;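 active = fluorescence ratio B-score, a plate-corrected score, at least three library SD, with initial intensity B-score within 5 SD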
#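 System: CHO-K1 cells stably expressing KCNQ1 / Medium: assay buffer for compound exposure, DMSO matched across wells / Reagent: thallium- and potassium-containing depolarizing buffer / Compound: one concentration, matched DMSO / Incubation: 20 min compound pretreatment at room temperature / Measured by: kinetic FluxOR fluorescence, 10 s baseline plus 110 s post-stimulus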
# AI-2 QS modul: modulators of Vibrio harveyi AI-2 quorum sensing system. Vibrio harveyi JMH597 AI-2 luminescence/OD600 ratio, 9 h; hits give low values; strain lacks LuxN and CqsS sensors; 0 = neutral-control median. activity change, % at 7.5 µM. 300,000 tested, 0.4% active. AID 2094; in the data active = activity change below about -75%, passing the limit was not always enough; inconclusive = no clear call, values can overlap the other calls;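 note: luminescence divided by OD600 gain over 9 h not by final OD600 alone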
# KCNQ1 inh: blocks the human KCNQ1 potassium channel | P51787 | CHO-K1 KCNQ1, FluxOR thallium flux fluorescence; hits give high values | B-score at 10 µM | 310,000 tested, 1.3% active;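 active = compounds whose thallium flux B-score, printed positive for inhibition, exceeds three library SD while starting fluorescence stays within three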;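 note: channel opened by potassium depolarization with thallium stimulus after 20 min compound exposure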
# SUMO Mot1 rescue: SUMOylation pathway inhibition by Mot1-301 growth rescue. S. cerevisiae Mot1-301 growth rescue, ATP luminescence, 38.5C; percent above DMSO median, 100 means doubled. 320,000 tested, 1% active. growth rescue, % at 18.8 µM. AID 2716;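 active = every valid replicate shows activation above 250% relative to neutral control wells; inactive = the rest, any valid replicate at or below 250%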;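 note: OY570 slx delta 5 strain wells were the positive control but not used for scaling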
# Yeast Mot1 SUMO: inhibits SUMO pathway, affecting Mot1-301 yeast growth. 2,300 tested, under 10 active. S. cerevisiae Mot1-301 galactose growth, ATP luminescence, 24 h; -100 = growth of slx-deleted rescue strain. growth activity, percent, % at 42 µM. AID 493004. shares compounds with SUMO Mot1 rescue;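 active = Signal drops as the depositor expects, and the fitted half-maximal dose is no more than ten times the top valid tested dose; inconclusive = Poor fit, or a flat curve whose signal drops by 30% to 70%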;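 note: more negative values mean stronger growth rescue toward the control strain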
# Numbers without * were called inactive; i = inactive; ? = inconclusive; . = no result shown; + = active, no number. The list is not random: actives were taken first. Their share in the collection is about 4.2%.
SMILES,hERG rescue,KCC2 mod,KCNQ1 act,AI-2 QS modul,KCNQ1 inh,SUMO Mot1 rescue,Yeast Mot1 SUMO
CS(=O)(=O)N1CCC(Oc2ccccc2C(=O)N2CCNC(=O)C2)CC1,-18,-0.63,i,50,i,401*,0
COc1ccc(-c2noc(CSc3nc(-c4ccccc4)cc(=O)[nH]3)n2)cc1OC,-12,-1.2,i,49,i,493*,0
C/C=N/NC(=O)CCNC(=O)c1ccccc1,-3,0.78,i,4,i,-9,.
COc1ccc(Cn2nnnc2CN2CCN(c3ccc(OC)cc3)CC2)cc1,-1,0.023,i,-1,i,885*,1
CCN(C(=S)NCCOC)c1cccc2ccccc12,-12,-0.027,i,73,i,418*,1
CCCOc1ccccc1C(=O)N(Cc1cccc(Br)c1)C1CCS(=O)(=O)C1 (stereo not given),-9,.,i,13,i,-8,.
CC(C)C1(C(C)C)OC(=O)c2ccccc21,-11,-0.14,i,3,i,-8,.
CCCCn1c(N)c(N(CC(C)C)C(=O)c2cc(-c3ccc(F)cc3)nc3ccccc23)c(=O)[nH]c1=O,-7,.,i,-16,i,491*,0
O=C(COC(=O)c1ccccc1SCC(=O)N1CCCC1)NC1CCCCC1,-15,.,i,15,i,792*,0
Cc1ccc(N(CC(=O)NC2CCCC2)C(=O)CCC(=O)Nc2ccccn2)cc1C,-14,.,i,.,i,439*,0
O=C(COC(=O)C1(c2ccc(F)cc2)CCCC1)NCc1ccco1,-10,-0.75,i,23,i,18,.
O=C(CN(Cc1ccc(F)cc1)C(=O)CCC(=O)Nc1ccccn1)NCCc1ccccc1,-7,.,i,31,i,-7,.
CCOc1ccccc1N(CC(=O)Nc1ccccc1C(=O)N1CCCC1)S(C)(=O)=O,-13,.,i,31,i,586*,1
CCCCOc1ccc(C(=O)Nc2ccc(CN3CCOCC3)cc2)cc1,-5,.,i,13,i,362*,0
COc1ccccc1N=Nc1ccc(O)c2ncccc12,2,.,i,12,i,-13,.
C=CCn1c(C)cc(-c2csc(NC)n2)c1C,.,1.3,.,.,.,.,.
Cc1ccc(-n2c(-c3ccco3)nc3c(cnn3-c3ccc(C)cc3)c2=O)cc1,-7,.,i,-3,i,734*,0
COc1ccc(C(=O)NNC(=O)CCCCC(=O)NNC(=O)c2ccc(OC)cc2)cc1,-9,0.32,i,-1,i,-4,.
COc1ccc(OC)c(S(=O)(=O)N2CCCC(C(=O)NCCN3CCOCC3)C2)c1 (stereo not given),-2,.,i,20,i,0,.
CN(C)CCN(Cc1ccc(Cl)cc1)c1ccccn1,-6,0.86,i,0,i,558*,-1
COc1ccccc1CNC(=O)/C=C/c1cc2c(cc1Br)OCO2,-9,-0.85,i,24,i,-16,.
CCCOC(=O)C1=C(C)NC2=C(C(=O)CCC2)C1c1cccs1 (stereo not given),-11,-1.5,i,17,i,451*,0
COc1ccccc1CNCc1cc(OC)c(OC)c(OC)c1,-3,-2.3,i,16,i,+,0
COc1ccc2nc(SCC(=O)N(C)CC(=O)Nc3ccc(F)cc3)[nH]c2c1,-5,.,i,.,i,558*,0
Cc1ccc(CC2C(=O)N(c3nc(C)cc(C)n3)C(=O)C2C)cc1 (stereo not given),-12,-1.5,i,12,i,180,.
SMILES,hERG rescue,KCC2 mod,KCNQ1 act,AI-2 QS modul,KCNQ1 inh,SUMO Mot1 rescue,Yeast Mot1 SUMO
COc1cccc(-n2c(Cc3cc(=O)[nH]c(=O)[nH]3)nnc2SCc2cccnc2)c1,-4,0.22,i,13,i,511*,0
CCCCNC(=O)Cn1nc(Cc2ccncc2)c2ccccc2c1=O,-4,.,i,5,i,10,.
Cc1ccc(NC(=O)NNC(=O)Cn2nc(-c3ccccc3)c(-c3ccccc3)c(C#N)c2=O)cc1,-6,0.58,i,38,i,364*,0
COc1ccccc1OCC(=O)NCC1CCCN(Cc2cnn(C(C)C)c2)C1 (stereo not given),-7,.,i,12,i,2,.
Cc1c(O)ccc(C(=O)CN2C(=O)c3ccccc3C2=O)c1O,-7,0.018,i,9,i,876*,2
COCCCNS(=O)(=O)c1ccc(Oc2ncc(C(F)(F)F)cc2Cl)cc1,-13,.,i,17,i,+,1
CN(Cc1ccc(Cl)c(Cl)c1)C(=O)C1CSC2(C)CCC(=O)N12 (stereo not given),.,.,.,.,.,-2,.
CC1CN(CCCOc2ccc([N+](=O)[O-])cc2)CC(C)O1 (stereo not given),-2,0.23,i,20,i,463*,1
C/C(=N\NC(=O)Cc1csc(N2CCOCC2)n1)c1ccccc1,-18,0.3,i,24,i,476*,0
CC(OC(=O)c1ccc(S(=O)(=O)NCc2ccco2)cc1)C(=O)Nc1ccc(Cl)cn1 (stereo not given),-13,0.75,i,12,i,93,.
C=CCN(C(=O)CNC(=O)c1ccco1)C(C(=O)NC1CCCCC1)c1ccccc1 (stereo not given),-2,0.26,i,39,i,737*,0
C/C(Cl)=C\Cn1c(O)c(N=O)c2ccccc21,-7,-1.4,i,17,i,4,.
CC(C)C(=O)Nc1ccc(NC(=S)NC(=O)c2cc3ccccc3o2)cc1,-7,0.53,i,16,i,491,.
CCCn1c(N)cc(=O)n(CCC)c1=O,-21,-0.66,i,37,i,792*,0
O=C(CCC(=O)c1ccc(Cl)cc1)OCn1nnc2ccccc2c1=O,.,.,.,.,.,21,.
CC1=NN(C(=S)Nc2ccccc2)C(c2ccccc2)C1 (stereo not given),-5,-0.31,i,21,i,25,.
CCCN1C2CCCC1CC(NC(=O)c1cc(OC)c(OC)c(OC)c1)C2 (stereo not given),-4,.,i,11,i,-13,.
CC(NC(=O)Cn1nc(-c2ccccc2)c2ccccc2c1=O)c1ccccc1 (stereo not given),-5,-0.36,i,21,i,6,.
